Columns and labels:
[1] = biological target: T1, 5'-nucleotidase (Mus musculus, UniProt Q61503); test: Inhibition of mouse CD73 expressed in CHO cells incubated for 60 mins before addition of AMP and further incubated for 60 mins by colorimetric assay; type: cell-based
T1 sequence (Q61503 whole entry): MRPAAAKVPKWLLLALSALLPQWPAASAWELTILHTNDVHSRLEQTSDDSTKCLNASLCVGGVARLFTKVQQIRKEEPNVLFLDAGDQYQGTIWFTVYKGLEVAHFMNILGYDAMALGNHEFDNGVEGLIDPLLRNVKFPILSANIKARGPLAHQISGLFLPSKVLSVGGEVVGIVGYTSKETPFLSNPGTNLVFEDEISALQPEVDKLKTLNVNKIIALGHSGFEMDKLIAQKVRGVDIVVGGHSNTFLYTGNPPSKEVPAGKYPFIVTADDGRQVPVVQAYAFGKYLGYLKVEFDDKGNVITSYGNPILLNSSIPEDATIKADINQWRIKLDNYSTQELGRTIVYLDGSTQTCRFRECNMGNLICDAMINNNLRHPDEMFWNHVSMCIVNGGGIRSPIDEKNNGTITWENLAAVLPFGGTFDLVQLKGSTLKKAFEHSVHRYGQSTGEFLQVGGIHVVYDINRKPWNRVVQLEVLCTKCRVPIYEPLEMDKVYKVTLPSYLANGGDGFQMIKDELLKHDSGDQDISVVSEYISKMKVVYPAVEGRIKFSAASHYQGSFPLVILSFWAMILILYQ

[2] = biological target: T2, Ectonucleoside triphosphate diphosphohydrolase 1 (Homo sapiens, UniProt P49961); test: Inhibition of human CD39 expressed in CHO cells incubated for 4 hrs before addition of ATP and further incubated for 60 mins by colorimetric assay
T2 sequence (P49961 whole entry): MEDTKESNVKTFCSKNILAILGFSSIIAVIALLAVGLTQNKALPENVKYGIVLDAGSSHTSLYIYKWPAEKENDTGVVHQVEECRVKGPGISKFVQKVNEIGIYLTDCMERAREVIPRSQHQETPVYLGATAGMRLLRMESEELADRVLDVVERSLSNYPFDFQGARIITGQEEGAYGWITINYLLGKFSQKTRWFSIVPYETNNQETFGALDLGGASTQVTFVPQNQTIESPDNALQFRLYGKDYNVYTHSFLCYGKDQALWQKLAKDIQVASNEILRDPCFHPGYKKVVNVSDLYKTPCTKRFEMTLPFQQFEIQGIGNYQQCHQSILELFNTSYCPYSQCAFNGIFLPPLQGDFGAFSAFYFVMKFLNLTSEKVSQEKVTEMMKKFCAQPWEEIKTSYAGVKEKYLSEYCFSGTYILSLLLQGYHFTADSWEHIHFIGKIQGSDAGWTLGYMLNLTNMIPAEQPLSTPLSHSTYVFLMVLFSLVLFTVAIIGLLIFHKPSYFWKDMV

[3] = biological target: Adenosine receptor A2a (Homo sapiens, UniProt P29274); test: Inhibition of A2AR (unknown origin) expressed in CHO cells assessed as reduction in NECA-stimulated cellular cAMP levels incubated for 90 mins by FRET assay; type: functional, cell-based
Sequence of Adenosine receptor A2a (P29274 whole entry): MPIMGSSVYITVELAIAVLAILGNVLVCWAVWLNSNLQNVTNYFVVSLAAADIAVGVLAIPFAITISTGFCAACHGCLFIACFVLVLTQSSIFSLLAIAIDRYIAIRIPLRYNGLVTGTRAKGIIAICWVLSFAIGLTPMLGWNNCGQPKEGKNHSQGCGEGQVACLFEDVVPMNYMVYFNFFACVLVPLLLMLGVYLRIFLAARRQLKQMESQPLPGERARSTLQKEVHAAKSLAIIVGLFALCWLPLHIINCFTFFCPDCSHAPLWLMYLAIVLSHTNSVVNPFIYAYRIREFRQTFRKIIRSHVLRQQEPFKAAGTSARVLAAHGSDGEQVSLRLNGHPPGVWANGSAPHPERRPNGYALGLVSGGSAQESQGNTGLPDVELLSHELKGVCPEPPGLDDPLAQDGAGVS
Method in brief: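 Tetracycline-induced CHO cells stably expressing ADORA2A, 2000 cells/well, preincubated with 20-point 1:2 compound dilutions (final 10–0 μM). Stimulated with 30 nM NECA, 30 min at 37 °C. Quenched with ULight-anti-cAMP in lysis buffer, then Eu-cAMP tracer added, 60 min at 37 °C. Inhibition read as change in cellular cAMP.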

[4] = biological target: T3, 5'-nucleotidase (Homo sapiens, UniProt P21589); test: Inhibition of human CD73 expressed in CHO cells incubated for 60 mins before addition of AMP and further incubated for 60 mins by colorimetric assay; type: cell-based
T3 sequence (P21589 whole entry): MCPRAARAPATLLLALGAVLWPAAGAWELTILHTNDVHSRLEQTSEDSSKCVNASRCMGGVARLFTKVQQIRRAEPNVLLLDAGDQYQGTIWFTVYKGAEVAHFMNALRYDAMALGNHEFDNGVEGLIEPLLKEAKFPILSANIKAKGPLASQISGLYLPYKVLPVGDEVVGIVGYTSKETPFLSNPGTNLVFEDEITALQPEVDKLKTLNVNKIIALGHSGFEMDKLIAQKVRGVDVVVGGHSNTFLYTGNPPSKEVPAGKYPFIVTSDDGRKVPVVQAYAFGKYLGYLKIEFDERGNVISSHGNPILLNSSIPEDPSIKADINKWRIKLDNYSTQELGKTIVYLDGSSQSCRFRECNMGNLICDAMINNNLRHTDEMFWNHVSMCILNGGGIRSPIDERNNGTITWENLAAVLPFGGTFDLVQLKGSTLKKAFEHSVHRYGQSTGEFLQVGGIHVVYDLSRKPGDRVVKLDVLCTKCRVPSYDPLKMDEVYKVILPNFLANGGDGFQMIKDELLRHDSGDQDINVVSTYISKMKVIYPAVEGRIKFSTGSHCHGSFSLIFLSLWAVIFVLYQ
Method in brief: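 Thawed stable CD73-CHO cells in HEPES pH 7.4 saline buffer with 0.1% glucose, 1500 cells/well. Preincubated 60 min at 37 °C with 16-point 1:3 compound dilutions (final 100–0 or 0.1–0 μM; 10 or 2% DMSO). 25 μM AMP then added, 60 min at 37 °C/5% CO2. Supernatant phosphate measured with PiColorLock Gold. Activity normalized to DMSO and no-cell wells. IC50 from a four-parameter fit.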

[5] = biological target: T3, 5'-nucleotidase; test: Inhibition of soluble human CD73 incubated for 60 mins before addition of AMP and further incubated for 60 mins by colorimetric assay
[6] = Stability in dog hepatocytes; type: ADME, cell-based, Canis lupus familiaris, Hepatocyte
[7] = Stability in mouse hepatocytes; type: ADME, cell-based, Hepatocyte
[8] = Stability in rat hepatocytes; type: ADME, cell-based, Hepatocyte

IC50 [1]: 13 nM
IC50 [2]: > 10000 nM
IC50 [3]: > 10000 nM
IC50 [4]: 2.6 nM
IC50 [5]: 0.86 nM
Stabilty [6]: Stable
Stabilty [7]: Stable
Stabilty [8]: Stable
Structure (SMILES): O=P(O)(O)COC[C@H]1O[C@@H](n2ncc3c(NC4CCCC4)nc(Cl)nc32)[C@H](O)[C@@H]1O
